Legend:
Conditions in all cases: in vivo
Avena sativa = assay: Effect on chlorophyll content in Avena sativa assessed as chlorophyll dissipation rate at 20 degC in the dark at 320 uM relative to control
Avena fatua = assay: Effect on chlorophyll content in Avena fatua assessed as chlorophyll dissipation rate at 20 degC in the dark at 320 uM relative to control
Triticum aestivum = assay: Effect on chlorophyll content in Triticum aestivum (wheat) assessed as chlorophyll dissipation rate at 20 degC in the dark at 320 uM relative to control
Avena sterilis = assay: Effect on chlorophyll content in Avena sterilis assessed as chlorophyll dissipation rate at 20 degC in the dark at 320 uM relative to control
Hordeum vulgare = assay: Effect on chlorophyll content in Hordeum vulgare (barley) assessed as chlorophyll dissipation rate at 20 degC and 12 hr photoperiod at 320 uM relative to control; type: ADME, organism-based
Outline: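 Leaf sections were treated with 320 µM metabolite and incubated in the dark at 20 °C, with 16 tubes per treatment. Every 12 h, segments from one tube were split into four tubes and extracted in DMSO at 65 °C for 30 min. Extracts were read at A665, tissue was dried at 105 °C and weighed, and chlorophyll was expressed as A665 per g dry weight.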

Measured: Activity

C[C@@H]1CC[C@H](O)/C=C/C(=O)O[C@H](C)CC[C@H](O)/C=C/C(=O)O1 [(5S,8R,13S,16R)-(-)-PYRENOPHOROL]
Non-toxic: all assays above
